Assay results reported in ChEMBL document CHEMBL1147266, “New dammarane triterpenes from the aerial parts of Ibicella lutea grown in Argentina” (J Nat Prod, 2003).
Values after ≈ are worked out from the molar mass of the structure shown.

Legend:
Format in all cases: functional, cell-based
A549 = experiment: Cytotoxicity against human A549 cells after 3 days by crystal violet staining; conditions: A549, 72 h
Method in brief: (§1)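 Cells kept in log-phase growth in EMEM with nonessential amino acids, 2.0 mM L-glutamine, 5% FCS, 10^-2 M NaHCO3 and penicillin/streptomycin. Trypsin-harvested cells seeded at 1×10^4/well in 24-well dishes with graded sample concentrations, drug-free growth controls included, in duplicate. Incubated 3 days at 37 °C, 5% CO2, then crystal violet stained for approximate IC50. Coulter counts of trypsinized cells gave %G dose-response curves for IC50.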

[1] = Cytotoxicity against human H116 cells after 3 days by crystal violet staining; conditions: H116, 72 h; method in brief: as §1
PSN1 = experiment: Cytotoxicity against human PSN1 cells after 3 days by crystal violet staining; conditions: PSN1, 72 h; method in brief: as §1
T98G = experiment: Cytotoxicity against human T98G cells after 3 days by crystal violet staining; conditions: 72 h; method in brief: as §1
HT-29 = experiment: Cytotoxicity against human HT-29 cells after 3 days by crystal violet staining; conditions: HT-29, 72 h; method in brief: as §1

SMILES	IC50 (A549) [mg/L]	IC50 [1] [mg/L]	IC50 (PSN1) [mg/L]	IC50 (T98G) [mg/L]	IC50 (HT-29) [mg/L]
CC(=O)O[C@@H]1C[C@@H]2[C@@]3(C)[C@H](OC(C)=O)C[C@@H](OC(C)=O)C(C)(C)[C@@H]3CC[C@@]2(C)[C@]2(C)CC[C@H]([C@]3(C)CC[C@H](C(C)(C)O)O3)[C@@H]12 (relative stereo)	> 5	> 5	> 5	> 5	–
CC(=O)O[C@H]1CC[C@]2(C)[C@H]3C[C@@H](O)[C@@H]4[C@@H]([C@]5(C)CC[C@@H](C(C)(C)O)O5)CC[C@@]4(C)[C@]3(C)CC[C@H]2C1(C)C	> 5	> 5	> 5	> 5	–
CC(=O)O[C@H]1CC[C@]2(C)[C@H]3C[C@@H](OC(C)=O)[C@@H]4[C@@H]([C@]5(C)CC[C@@H](C(C)(C)OC(C)=O)O5)CC[C@@]4(C)[C@]3(C)CC[C@H]2C1(C)C	> 5	> 5	> 5	> 5	–
CC(C)(O)[C@@H]1CC[C@@](C)([C@H]2CC[C@]3(C)[C@@H]2[C@H](O)C[C@@H]2[C@@]4(C)CC[C@H](O)C(C)(C)[C@@H]4CC[C@]23C)O1 (relative stereo)	5 (≈ 10.5 µM)	5 (≈ 10.5 µM)	–	–	–
CC(=O)O[C@@H]1C[C@@H](OC(C)=O)[C@]2(C)[C@H]3C[C@@H](O)[C@@H]4[C@@H]([C@]5(C)CC[C@H](C(C)(C)O)O5)CC[C@@]4(C)[C@]3(C)CC[C@H]2C1(C)C (relative stereo)	> 10	> 10	–	–	> 10
CC(C)(O)[C@H]1CC[C@@](C)([C@H]2CC[C@]3(C)[C@@H]2[C@H](O)C[C@@H]2[C@@]4(C)[C@H](O)C[C@@H](O)C(C)(C)[C@@H]4CC[C@]23C)O1	> 10	> 10	–	–	> 10
CC(=O)O[C@@H]1C[C@@H](O)[C@]2(C)[C@H]3C[C@@H](O)[C@@H]4[C@@H]([C@]5(C)CC[C@H](C(C)(C)O)O5)CC[C@@]4(C)[C@]3(C)CC[C@H]2C1(C)C (relative stereo)	> 10	> 10	–	–	> 10
CC(=O)O[C@H]1CC[C@]2(C)[C@H]3C[C@@H](OC(C)=O)[C@@H]4[C@@H]([C@]5(C)CC[C@@H](C(C)(C)O)O5)CC[C@@]4(C)[C@]3(C)CC[C@H]2C1(C)C	5 (≈ 8.92 µM)	5 (≈ 8.92 µM)	–	–	–
CC(=O)O[C@@H]1C[C@@H]2[C@@]3(C)[C@H](OC(C)=O)C[C@@H](OC(C)=O)C(C)(C)[C@@H]3CC[C@@]2(C)[C@]2(C)CC[C@H]([C@]3(C)CC[C@H](C(C)(C)OC(C)=O)O3)[C@@H]12	–	5 (≈ 7.57 µM)	–	–	–
